The target of series [1] is T1, Vascular endothelial growth factor receptor 2 (Homo sapiens, UniProt P35968). Briefly: Inhibition of VEGFR-2 kinase. The method in brief:
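HTRF KinEASE assay with recombinant VEGFR-2 kinase domain. Enzyme, ATP and substrate levels were optimised per kit. TR-FRET signal read after detection reagents. IC50 from dose–response curves.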

The target in series [2] is T1, Vascular endothelial growth factor receptor 2. Briefly: Inhibition of recombinant VEGFR-2 kinase domain by homogeneous time-resolved fluorescence assay.
The next series deals with CYP2C9 (Homo sapiens, UniProt P11712). Briefly: Inhibition of recombinant human CYP2C9 assessed as remaining activity at 10 uM after 20 mins by fluorescence assay. Format: ADME. Particulars: read-out: Activity.
The target of the next series is CYP3A4 (Homo sapiens, UniProt P08684). Briefly: Inhibition of recombinant human CYP3A4 assessed as remaining activity at 10 uM after 20 mins by fluorescence assay. In kind it is ADME. To be noted: read-out: Activity.
A further series addresses CYP2D6 (Homo sapiens, UniProt P10635). Briefly: Inhibition of recombinant human CYP2D6 assessed as remaining activity at 10 uM after 20 mins by fluorescence assay. To be noted: read-out: Activity. Format: ADME.
The target in another series is CYP2C19 (Homo sapiens, UniProt P33261). Briefly: Inhibition of recombinant human CYP2C19 assessed as remaining activity at 10 uM after 20 mins by fluorescence assay. Particulars: read-out: Activity. In kind it is ADME.
The nature of series [3]: Metabolic stability in human liver microsomes assessed as compound remaining at 10 uM after 30 mins by LC/MS/MS method. Format: ADME, Microsome. Particulars: read-out: Stability.
The target of a further series is T2, CYP1A2 (Homo sapiens, UniProt P05177).
T2 sequence (P05177 whole entry): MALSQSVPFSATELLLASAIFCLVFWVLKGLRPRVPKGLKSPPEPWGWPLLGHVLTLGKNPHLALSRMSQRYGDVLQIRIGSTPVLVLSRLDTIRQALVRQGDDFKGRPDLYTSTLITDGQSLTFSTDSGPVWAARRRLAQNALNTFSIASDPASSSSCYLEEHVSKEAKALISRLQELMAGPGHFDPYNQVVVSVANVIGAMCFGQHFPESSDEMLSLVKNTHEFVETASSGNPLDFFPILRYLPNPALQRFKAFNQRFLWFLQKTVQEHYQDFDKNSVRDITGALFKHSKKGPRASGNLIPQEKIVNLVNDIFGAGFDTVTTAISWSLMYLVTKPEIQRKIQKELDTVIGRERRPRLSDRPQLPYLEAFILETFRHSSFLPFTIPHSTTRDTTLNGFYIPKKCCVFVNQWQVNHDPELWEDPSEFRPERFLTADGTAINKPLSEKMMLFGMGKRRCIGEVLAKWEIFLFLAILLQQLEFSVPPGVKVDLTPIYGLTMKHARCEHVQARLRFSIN
Briefly: Inhibition of recombinant human CYP1A2 assessed as remaining activity at 10 uM after 20 mins by fluorescence assay. Format: ADME. To be noted: read-out: Activity.

The test system of series [4] is HUVEC. Briefly: Antiproliferative activity against Vegf-stimulated HUVEC at 1 uM after 24 hrs by WST-1 assay relative to control. Format: functional, Homo sapiens. The essentials: (§1)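 Pooled HUVECs grown in 1:1 EBM-2 with EGM-2 supplements, used at passage eight or lower. Seeded at 10,000 cells/well on collagen type I-coated plates. After 24 h, treated 24 h with rhVEGF (20 ng/mL) plus compound. Proliferation read by Premix WST-1 assay.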
A general note: Tetrazolium dyes change colour on reduction, which living cells bring about.

For series [5], the system named is HUVEC. Briefly: Antiproliferative activity against Vegf-stimulated HUVEC at 0.1 uM after 24 hrs by WST-1 assay relative to control. Format: functional, Homo sapiens. The method in brief:
as §1

For series [6], the system named is HUVEC. Briefly: Antiangiogenic activity in HUVEC assessed as tube formation at 10 uM after 16 to 18 hrs by microscopy relative to control. Format: functional, Homo sapiens. The essentials: (§2)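 Pooled HUVECs seeded at 40,000/well on wells coated with a 1:1 mix of Matrigel (10 mg/mL) and EBM-2/EGM-2 medium, coating set 1 h at 37 °C. Cells incubated 16–18 h, then fixed. Tube formation imaged by camera and quantified by image analysis.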

Series [7] concerns HUVEC. Briefly: Antiproliferative activity against Vegf-stimulated HUVEC at 10 uM after 24 hrs by WST-1 assay relative to control. Format: functional, Homo sapiens. The essentials: as §1
Series [8] deals with HUVEC. Briefly: Antiangiogenic activity in HUVEC assessed as tube formation at 1 uM after 16 to 18 hrs by microscopy relative to control. In kind it is functional, Homo sapiens. The method in brief: as §2
Series [9] in a line: Metabolic stability in human liver microsomes assessed as compound remaining at 2 uM after 30 mins by LC/MS/MS method. Format: ADME, Microsome. To be noted: read-out: Stability. The method in brief:
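Human liver microsomes (0.5 mg/ml) in 100 mM potassium phosphate pH 7.4, test compound final 2 µM. Pre-incubated 5 min at 37 °C, then started with NADPH regenerating solution. Stopped at a single 30 min point with 3 volumes ice-cold acetonitrile containing imipramine (80 ng/ml) as internal standard. Samples vortexed, centrifuged and analysed by LC/MS/MS.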
(In general: Microsomes from liver hold many membrane-bound enzymes, among them those of drug oxidation.)

Usually IC50 stands for the midpoint of a concentration-inhibition curve.

SMILES strings stand for the structures.

Chain of CYP2C9 (P11712 whole entry): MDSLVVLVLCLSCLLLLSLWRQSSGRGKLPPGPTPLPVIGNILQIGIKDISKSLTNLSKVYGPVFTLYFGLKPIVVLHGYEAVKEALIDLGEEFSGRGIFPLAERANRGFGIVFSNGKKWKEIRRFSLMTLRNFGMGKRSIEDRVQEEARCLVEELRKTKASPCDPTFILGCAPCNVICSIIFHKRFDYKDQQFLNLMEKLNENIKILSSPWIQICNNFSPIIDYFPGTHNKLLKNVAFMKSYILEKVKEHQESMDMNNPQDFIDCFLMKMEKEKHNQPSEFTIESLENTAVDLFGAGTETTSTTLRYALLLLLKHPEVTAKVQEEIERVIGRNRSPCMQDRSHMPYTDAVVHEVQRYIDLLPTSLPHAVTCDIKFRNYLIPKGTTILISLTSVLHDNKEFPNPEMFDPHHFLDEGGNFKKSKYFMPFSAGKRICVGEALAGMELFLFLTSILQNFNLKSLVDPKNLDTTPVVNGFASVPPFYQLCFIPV
Chain of CYP3A4 (P08684 whole entry): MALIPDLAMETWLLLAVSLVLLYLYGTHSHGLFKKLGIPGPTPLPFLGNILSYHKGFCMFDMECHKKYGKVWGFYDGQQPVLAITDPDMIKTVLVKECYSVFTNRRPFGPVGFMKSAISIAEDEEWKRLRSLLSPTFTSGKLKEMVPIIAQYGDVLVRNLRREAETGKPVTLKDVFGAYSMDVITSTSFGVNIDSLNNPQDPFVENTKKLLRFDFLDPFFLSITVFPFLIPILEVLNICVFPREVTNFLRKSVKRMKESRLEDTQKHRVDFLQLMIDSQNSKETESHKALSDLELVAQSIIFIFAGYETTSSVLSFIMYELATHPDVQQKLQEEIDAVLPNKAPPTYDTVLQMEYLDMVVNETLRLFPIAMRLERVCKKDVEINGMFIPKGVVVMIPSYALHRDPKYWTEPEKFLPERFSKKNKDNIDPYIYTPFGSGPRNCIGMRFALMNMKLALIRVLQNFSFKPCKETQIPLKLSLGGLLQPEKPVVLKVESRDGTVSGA
Chain of CYP2C19 (P33261 whole entry): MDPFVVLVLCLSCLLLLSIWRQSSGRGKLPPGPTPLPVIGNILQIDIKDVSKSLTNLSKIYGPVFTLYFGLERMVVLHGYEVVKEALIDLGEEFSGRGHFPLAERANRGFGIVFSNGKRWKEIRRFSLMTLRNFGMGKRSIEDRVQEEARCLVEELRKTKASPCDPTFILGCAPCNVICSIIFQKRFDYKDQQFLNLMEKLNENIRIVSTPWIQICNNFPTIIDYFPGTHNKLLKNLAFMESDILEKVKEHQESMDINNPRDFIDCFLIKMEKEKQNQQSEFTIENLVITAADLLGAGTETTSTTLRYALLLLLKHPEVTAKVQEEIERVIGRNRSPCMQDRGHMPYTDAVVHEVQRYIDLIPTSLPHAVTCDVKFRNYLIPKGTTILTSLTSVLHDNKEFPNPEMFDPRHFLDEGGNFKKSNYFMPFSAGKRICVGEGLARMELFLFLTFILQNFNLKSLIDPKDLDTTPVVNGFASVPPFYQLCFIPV
T1 sequence (P35968 whole entry, the tested form may be a part): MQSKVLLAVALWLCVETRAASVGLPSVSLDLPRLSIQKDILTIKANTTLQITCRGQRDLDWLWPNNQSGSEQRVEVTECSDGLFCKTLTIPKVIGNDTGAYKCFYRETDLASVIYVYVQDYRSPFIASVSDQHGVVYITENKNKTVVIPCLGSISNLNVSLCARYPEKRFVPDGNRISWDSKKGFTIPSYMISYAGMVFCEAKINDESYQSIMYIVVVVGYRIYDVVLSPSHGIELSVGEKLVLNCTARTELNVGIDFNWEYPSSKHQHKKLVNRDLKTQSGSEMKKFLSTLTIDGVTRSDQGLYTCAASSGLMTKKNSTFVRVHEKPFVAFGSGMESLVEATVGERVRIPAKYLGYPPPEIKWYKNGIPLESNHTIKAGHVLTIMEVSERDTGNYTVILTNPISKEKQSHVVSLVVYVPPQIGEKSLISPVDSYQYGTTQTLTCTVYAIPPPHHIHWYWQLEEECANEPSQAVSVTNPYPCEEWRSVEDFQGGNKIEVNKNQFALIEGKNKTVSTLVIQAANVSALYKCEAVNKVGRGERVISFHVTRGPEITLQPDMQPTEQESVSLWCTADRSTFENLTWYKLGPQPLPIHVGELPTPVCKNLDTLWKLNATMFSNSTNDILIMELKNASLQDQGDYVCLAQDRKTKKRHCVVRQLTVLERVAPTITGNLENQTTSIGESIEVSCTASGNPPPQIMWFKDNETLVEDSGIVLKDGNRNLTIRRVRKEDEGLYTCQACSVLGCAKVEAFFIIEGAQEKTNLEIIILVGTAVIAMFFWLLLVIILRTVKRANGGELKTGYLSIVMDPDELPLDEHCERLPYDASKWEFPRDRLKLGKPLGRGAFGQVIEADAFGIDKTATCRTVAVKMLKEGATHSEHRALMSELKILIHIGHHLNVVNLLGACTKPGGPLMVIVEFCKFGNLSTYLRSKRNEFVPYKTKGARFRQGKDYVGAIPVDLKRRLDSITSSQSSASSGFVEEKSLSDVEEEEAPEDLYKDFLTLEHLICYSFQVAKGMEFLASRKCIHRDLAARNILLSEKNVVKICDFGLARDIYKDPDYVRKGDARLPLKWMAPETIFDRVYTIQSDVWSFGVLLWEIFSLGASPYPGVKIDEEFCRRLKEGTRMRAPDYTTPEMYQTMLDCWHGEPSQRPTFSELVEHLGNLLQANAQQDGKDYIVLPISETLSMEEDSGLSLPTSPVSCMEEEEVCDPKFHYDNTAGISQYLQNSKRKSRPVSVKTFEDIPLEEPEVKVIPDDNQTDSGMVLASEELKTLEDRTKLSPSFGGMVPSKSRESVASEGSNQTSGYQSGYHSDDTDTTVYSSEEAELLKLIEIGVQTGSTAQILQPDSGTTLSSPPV
Chain of CYP2D6 (P10635 whole entry): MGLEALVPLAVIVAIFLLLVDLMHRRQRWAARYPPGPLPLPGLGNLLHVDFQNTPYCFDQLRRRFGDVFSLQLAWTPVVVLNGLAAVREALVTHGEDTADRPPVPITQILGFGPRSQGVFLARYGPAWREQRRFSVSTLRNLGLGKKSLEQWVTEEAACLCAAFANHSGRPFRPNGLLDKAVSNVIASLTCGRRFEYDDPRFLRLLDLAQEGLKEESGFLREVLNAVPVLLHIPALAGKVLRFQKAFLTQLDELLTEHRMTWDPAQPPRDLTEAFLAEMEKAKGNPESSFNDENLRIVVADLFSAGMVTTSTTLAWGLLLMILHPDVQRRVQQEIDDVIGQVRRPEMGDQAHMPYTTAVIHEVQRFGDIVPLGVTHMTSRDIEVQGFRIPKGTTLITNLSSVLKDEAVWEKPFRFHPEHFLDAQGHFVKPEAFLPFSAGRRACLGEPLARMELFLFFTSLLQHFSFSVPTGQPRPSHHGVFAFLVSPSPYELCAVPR

`CN1CCc2nc(-c3cc4ccccc4[nH]c3=O)[nH]c2C1`: the IC50 in series [1] and in [2] was 1000 nM in each case.
On to `O=c1[nH]c2ccccc2cc1-c1nc2c([nH]1)CN(Cc1ccccc1)CC2`, for which the IC50 in series [2] was found to be 6000 nM.
Same read-out and setting: then `O=C(OCc1ccccc1)N1CCc2nc(-c3cc4ccccc4[nH]c3=O)[nH]c2C1`, with 600 nM; and `O=c1[nH]c2ccccc2cc1-c1nc2c([nH]1)CN(C1CCNCC1)CC2`, with 5000 nM; and `O=C(c1cccnc1)N1CCc2nc(-c3cc4ccccc4[nH]c3=O)[nH]c2C1`, with 200 nM.
On the same count and under the same terms, then `O=C(c1cccnc1)N1CCc2nc(-c3cc4c(F)cccc4[nH]c3=O)[nH]c2C1`, with 600 nM.
On to `O=C(c1cccnc1)N1CCc2nc(-c3cc4cc(F)ccc4[nH]c3=O)[nH]c2C1`, for which the activity at 20 min, 10 µM on CYP2C9 is 99%; at CYP3A4, 83%; on CYP2D6 it was 67%; on CYP2C19, 92%; at CYP1A2 it was 86%. Moreover, in series [3], the remaining at 0.5 h, 10 µM is 96%. Further, the IC50 in series [2] came out at 1 nM.
`O=C(c1ccncc1)N1CCc2nc(-c3cc4ccccc4[nH]c3=O)[nH]c2C1`: the IC50 in series [2] was found to be 200 nM.
The same measure, in the same setting: then `O=C(c1ccncc1)N1CCc2nc(-c3cc4c(F)cccc4[nH]c3=O)[nH]c2C1`, with 800 nM.
In the case of `O=C(c1ccncc1)N1CCc2nc(-c3cc4cc(F)ccc4[nH]c3=O)[nH]c2C1`, the activity at 20 min, 10 µM at CYP2C9 turned out to be 53%; on CYP3A4, 89%; at CYP2D6 it was 90%; on CYP2C19, 77%; on CYP1A2 it was 96%. Besides, the Activity with HUVEC [4] is 72%; in the series with HUVEC [5], 120%; in the series on HUVEC [6] it was 62%; in the series with HUVEC [7], 71%; in the series with HUVEC [8], 93%. The remaining at 0.5 h, 10 µM in series [3] was found to be 99%. Besides, the IC50 in [2] is 0.3 nM.
Take `O=C(c1ccc(CN2CCCCC2)cc1)N1CCc2nc(-c3cc4ccccc4[nH]c3=O)[nH]c2C1`: the IC50 in series [2] is 1.3 nM.
As to `O=C(c1ccc(CN2CCCCC2)cc1)N1CCc2nc(-c3cc4cc(F)ccc4[nH]c3=O)[nH]c2C1`, the activity at 20 min, 10 µM at CYP2C9 was 94%; on CYP3A4, 16%; on CYP2D6 it was 100%; on CYP2C19, 100%; at CYP1A2 it was 89%. Also, the Activity in the series with HUVEC [4] came to 82%; in the series on HUVEC [5], 92.3%; in the series with HUVEC [6] it was 99%; in the series with HUVEC [7] it was 79%; in the series on HUVEC [8], 102%. Also, the remaining at 0.5 h, 2 µM in series [9] was 92%. In addition, the IC50 in [2] came out at 4.9 nM.
As to `CCN(CC)CC(=O)N1CCc2nc(-c3cc4ccccc4[nH]c3=O)[nH]c2C1`, the IC50 in series [2] was 300 nM.
Still for that read-out and setting: then `O=C(CN1CCOCC1)N1CCc2nc(-c3cc4ccccc4[nH]c3=O)[nH]c2C1`, with 300 nM; and `O=C(CN1CCOCC1)N1CCc2nc(-c3cc4c(F)cccc4[nH]c3=O)[nH]c2C1`, with 1100 nM; and `O=C(CN1CCOCC1)N1CCc2nc(-c3cc4cc(F)ccc4[nH]c3=O)[nH]c2C1`, with 4.3 nM.
For `O=C(CN1CCOCC1)N1CCc2nc(-c3cc4cc(Cl)ccc4[nH]c3=O)[nH]c2C1`, in series [2], the IC50 came to 35 nM.
Same read-out and setting: with `COc1ccc2[nH]c(=O)c(-c3nc4c([nH]3)CN(C(=O)CN3CCOCC3)CC4)cc2c1` the figure was 760 nM; with `CN1CCN(CC(=O)N2CCc3nc(-c4cc5ccccc5[nH]c4=O)[nH]c3C2)CC1`, 300 nM; with `CN1CCN(CC(=O)N2CCc3nc(-c4cc5c(F)cccc5[nH]c4=O)[nH]c3C2)CC1`, 1050 nM.
On the same count and under the same terms, with `CN1CCN(CC(=O)N2CCc3nc(-c4cc5cc(F)ccc5[nH]c4=O)[nH]c3C2)CC1` the figure was 13 nM.
For the compound `CN1CCN(CC(=O)N2CCc3nc(-c4cc5cc(Cl)ccc5[nH]c4=O)[nH]c3C2)CC1`, the IC50 in series [2] was determined as 19 nM.
On the same count and under the same terms, with `COc1ccc2[nH]c(=O)c(-c3nc4c([nH]3)CN(C(=O)CN3CCN(C)CC3)CC4)cc2c1` the figure was 1100 nM; with `O=C(CN1CCCCC1)N1CCc2nc(-c3cc4ccccc4[nH]c3=O)[nH]c2C1`, 16 nM; with `O=C(CN1CCCCC1)N1CCc2nc(-c3cc4c(F)cccc4[nH]c3=O)[nH]c2C1`, 740 nM.
In the case of `O=C(CN1CCCCC1)N1CCc2nc(-c3cc4cc(F)ccc4[nH]c3=O)[nH]c2C1`, the IC50 in [2] turned out to be 8 nM.
`O=C(CN1CCCCC1)N1CCc2nc(-c3cc4cc(Cl)ccc4[nH]c3=O)[nH]c2C1`: in series [2], the IC50 stood at 22 nM.
The same measure, in the same setting: then `COc1ccc2[nH]c(=O)c(-c3nc4c([nH]3)CN(C(=O)CN3CCCCC3)CC4)cc2c1`, with 280 nM.
Same read-out and setting: with `O=C(CN1CCCC1)N1CCc2nc(-c3cc4ccccc4[nH]c3=O)[nH]c2C1` the figure was 400 nM.
The same measure, in the same setting: with `O=C(Cc1ccccn1)N1CCc2nc(-c3cc4ccccc4[nH]c3=O)[nH]c2C1` the figure was 1.3 nM; with `O=C(Cc1ccccn1)N1CCc2nc(-c3cc4cc(F)ccc4[nH]c3=O)[nH]c2C1`, 0.7 nM; with `O=C(Cc1ccncc1)N1CCc2nc(-c3cc4ccccc4[nH]c3=O)[nH]c2C1`, 6.7 nM.
On to `O=C(Cc1ccncc1)N1CCc2nc(-c3cc4cc(F)ccc4[nH]c3=O)[nH]c2C1`, for which the activity at 20 min, 10 µM stood at 28% at CYP2C9; 33% on CYP3A4; 21% on CYP2D6; 35% at CYP2C19; 58% on CYP1A2. Moreover, the remaining at 0.5 h, 10 µM in series [3] stood at 93%. Moreover, the IC50 in [2] is 8.6 nM.
As to `O=C(Cc1ccncc1)N1CCc2nc(-c3cc4cc(Cl)ccc4[nH]c3=O)[nH]c2C1`, the concentration for half-maximal inhibition (IC50) in series [2] stood at 0.5 nM.
Still for that read-out and setting: with `Cc1cccc(NC(=O)N2CCc3nc(-c4cc5ccccc5[nH]c4=O)[nH]c3C2)c1` the figure was 2.1 nM.
Take `COc1ccc(NC(=O)N2CCc3nc(-c4cc5ccccc5[nH]c4=O)[nH]c3C2)cc1`: in [2], the IC50 turned out to be 46 nM.
